Laboratory results published in paper PMC3032979 (Structure (London, England : 1993), 2011).
Where two headings read alike, the source gives them in different places.

Experiments:
CAR:RXR [1] = molecular target: T1, CAR:RXR (Mus musculus, UniProt O35627); assay: ITC, SRC1 box 2 peptide binding to wild-type CAR:RXR LBDs; design: species or system murine (mCAR LBD), human (RXR LBD); details: for affinity of ligand-bound CAR:RXR for SRC1 coactivator (in words): saturating meclizine versus TCPOBOP
(L343A)CAR:RXR = (L343A)CAR:RXR (Mus musculus, UniProt O35627, L343A); assay: ITC, SRC1 peptide binding to; design: species or system murine (mCAR LBD), human (RXR LBD); details: for ΔG / −TΔS / n (one-site binding model) / ΔH: SRC1 peptide binding, 25°C; for ΔG / −TΔS: pH 7.2; for n (one-site binding model) / ΔH: pH 7.2, average of at least three experiments ± SD
(L343F)CAR:RXR = molecular target: T2, (L343F)CAR:RXR (Mus musculus, UniProt O35627, L343F); assay: ITC, SRC1 peptide binding to; design: species or system murine (mCAR LBD), human (RXR LBD); details: for ΔG / −TΔS / n (one-site binding model) / ΔH: SRC1 peptide binding, 25°C; for ΔG / −TΔS: pH 7.2; for n (one-site binding model) / ΔH: pH 7.2, average of at least three experiments ± SD
T2 sequence (O35627 117-358 L343F): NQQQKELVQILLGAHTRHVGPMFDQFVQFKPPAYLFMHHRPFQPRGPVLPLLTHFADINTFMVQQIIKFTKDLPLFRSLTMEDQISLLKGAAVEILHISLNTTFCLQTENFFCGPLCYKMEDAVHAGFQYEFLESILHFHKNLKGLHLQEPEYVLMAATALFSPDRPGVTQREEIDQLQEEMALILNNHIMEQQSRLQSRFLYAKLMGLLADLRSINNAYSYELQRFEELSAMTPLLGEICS
T2 sequence (P19793 225-462 partner limits assumed): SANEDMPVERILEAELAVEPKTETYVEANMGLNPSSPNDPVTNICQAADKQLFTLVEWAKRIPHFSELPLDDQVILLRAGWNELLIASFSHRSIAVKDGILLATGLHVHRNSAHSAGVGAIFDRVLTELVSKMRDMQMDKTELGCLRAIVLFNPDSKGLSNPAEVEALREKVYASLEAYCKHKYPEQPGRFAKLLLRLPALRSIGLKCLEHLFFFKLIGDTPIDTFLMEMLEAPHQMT

CAR:(W282F)RXR = assay: steady-state tryptophan fluorescence quenching, CAR:; format: binding, murine (mCAR LBD), human (RXR LBD); details: 1.0 μM protein (Figure S2); excitation 295 nm; pH 8.0
CAR:(W305F)RXR = assay: steady-state tryptophan fluorescence quenching, CAR:; format: binding, murine (mCAR LBD), human (RXR LBD); details: 1.0 μM protein (Figure S2); excitation 295 nm; pH 8.0
Method in brief: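 Human RXR LBD (residues 225–462) carrying W305F, co-expressed with CAR LBD in E. coli BL21(DE3) Gold (0.5 mM IPTG, 20 h, 20°C). Heterodimer purified by Ni-NTA, then size exclusion in 20 mM Tris-HCl pH 8.0, 250 mM NaCl, 2.5 mM EDTA, 5.0 mM DTT. Steady-state emission scanned 305–400 nm and compared with wild-type and W282F heterodimers at 340 nm.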

CAR:RXR [2] = molecular target: T1, CAR:RXR; assay: effect of CAR ligands on 9-cis-retinoic acid; format: binding, murine (mCAR LBD), human (RXR LBD); details: fluorescence quenching at 340 nm upon titrating 9c into CAR:RXR
CAR LBD within CAR:RXR = assay: differential amide HDX MS, CAR portion of CAR:RXR; design: species or system murine; details: for HDX kinetics versus unliganded CAR:RXR (in words): 4°C, pH 8, 10–3600 seconds
RXR LBD within CAR:RXR = assay: differential amide HDX MS, RXR portion of CAR:RXR; design: species or system human; details: 4°C, pH 8, 10–3600 seconds
mCAR = details: LXRE response element, HepG2 cells; ref Huang et al., 2004; cited from earlier work
murine CAR = details: cited from earlier work
human CAR isoform = details: ref Huang et al., 2004; cited from earlier work
[3] = SRC1 peptide binding in the presence of meclizine (ten-fold excess), 25°C, pH 7.2
[4] = SRC1 peptide binding in the presence of meclizine (ten-fold excess), 25°C, pH 7.2, average of at least three experiments ± SD
[5] = residues 327–358 (H10, H11, H12)

Sequence of (L343A)CAR:RXR (O35627 117-358 L343A, other chains not shown): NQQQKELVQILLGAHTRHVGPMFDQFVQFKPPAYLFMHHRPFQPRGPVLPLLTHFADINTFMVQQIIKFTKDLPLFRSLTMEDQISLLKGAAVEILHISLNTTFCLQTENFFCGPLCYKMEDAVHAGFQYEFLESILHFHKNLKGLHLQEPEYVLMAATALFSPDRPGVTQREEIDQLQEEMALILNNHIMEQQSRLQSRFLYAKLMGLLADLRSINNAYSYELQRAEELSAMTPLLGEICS
T1 sequence (O35627 117-358, other chains not shown): as the sequence (O35627 117-358 L343A, other chains not shown) above, with A227L counted along it

CC[C@H](C)[C@H](NC(=O)[C@H](CCCCN)NC(=O)[C@H](Cc1c[nH]cn1)NC(=O)[C@@H](N)CCCNC(=N)N)C(=O)N[C@@H](CC(C)C)C(=O)N[C@@H](Cc1c[nH]cn1)C(=O)N[C@@H](CCCNC(=N)N)C(=O)N[C@@H](CC(C)C)C(=O)N[C@@H](CC(C)C)C(=O)N[C@@H](CCC(N)=O)C(=O)N[C@@H](CCC(=O)O)C(=O)NCC(=O)N[C@@H](CO)C(=O)O [SRC1 peptide]
ΔG (CAR:RXR [1]; [3]): -8.2 kcal/mol | −TΔS (CAR:RXR [1]; [3]): 1.7 kcal/mol | n (one-site binding model) (CAR:RXR [1]; [4]): 0.95 ± 0.08 | ΔH (CAR:RXR [1]; [4]): -9.9 ± 0.3 kcal/mol | unfavorable entropy (TΔS) of SRC1 peptide binding (in words) ((L343A)CAR:RXR; (L343A)CAR:RXR, no ligand): appreciably higher unfavorable entropy (TΔS) | affinity for SRC1 peptide (in words) ((L343A)CAR:RXR; (L343A)CAR:RXR, no ligand, versus wild-type CAR): lower than wild-type CAR | ΔG ((L343A)CAR:RXR; L343A (TCPOBOP)): -7.8 kcal/mol | −TΔS ((L343A)CAR:RXR; L343A (TCPOBOP)): 3.7 kcal/mol | n (one-site binding model) ((L343A)CAR:RXR; L343A (TCPOBOP)): 0.92 ± 0.14 | ΔH ((L343A)CAR:RXR; L343A (TCPOBOP)): -11.5 ± 0.8 kcal/mol | ΔG ((L343A)CAR:RXR; L343A (no ligand)): -6.6 kcal/mol | −TΔS ((L343A)CAR:RXR; L343A (no ligand)): 4.0 kcal/mol | n (one-site binding model) ((L343A)CAR:RXR; L343A (no ligand)): 1.0 ± 0.13 | ΔH ((L343A)CAR:RXR; L343A (no ligand)): -10.6 ± 0.5 kcal/mol | affinity for coactivator and entropy (in words) ((L343F)CAR:RXR; (L343F)CAR:RXR, no ligand, versus wild-type complex): significantly greater affinity for coactivator and lower unfavorable entropy compared to the wild-type complex | ΔG ((L343F)CAR:RXR; L343F (androstenol)): -7.3 kcal/mol | −TΔS ((L343F)CAR:RXR; L343F (androstenol)): 2.7 kcal/mol | n (one-site binding model) ((L343F)CAR:RXR; L343F (androstenol)): 1.0 ± 0.04 | ΔH ((L343F)CAR:RXR; L343F (androstenol)): -10.0 ± 0.2 kcal/mol | ΔG ((L343F)CAR:RXR; L343F (no ligand)): -8.2 kcal/mol | −TΔS ((L343F)CAR:RXR; L343F (no ligand)): 0.30 kcal/mol | n (one-site binding model) ((L343F)CAR:RXR; L343F (no ligand)): 0.97 ± 0.05 | ΔH ((L343F)CAR:RXR; L343F (no ligand)): -8.5 ± 0.2 kcal/mol

Clc1cnc(Oc2ccc(Oc3ncc(Cl)cc3Cl)cc2)c(Cl)c1 [TCPOBOP, 1,4-bis[2-(3,5-dichloropyridyloxy)]benzene]
affinity of ligand-bound CAR:RXR for SRC1 coactivator (in words) (CAR:RXR [1]): higher affinity for coactivator than meclizine | tryptophan quenching of CAR:(W282F)RXR (in words) (CAR:(W282F)RXR): strong dose-dependent increase in tryptophan quenching | tryptophan fluorescence response of CAR:(W305F)RXR (in words) (CAR:(W305F)RXR): no significant response | effect on 9c binding to CAR:RXR (in words) (CAR:RXR [2]): do not appear to significantly affect 9-cis-retinoic acid (9c) binding to CAR:RXR | overall impact on conformational dynamics of CAR (in words) (CAR LBD within CAR:RXR; differential HDX, TCPOBOP compared with meclizine): broader and of greater magnitude than that of meclizine | HDX kinetics versus unliganded CAR:RXR (in words) (CAR LBD within CAR:RXR; residues 143–178 (helices H2′, H2″, parts of H3)): significant protection from exchange | HDX kinetics versus unliganded CAR:RXR (in words) (CAR LBD within CAR:RXR; [5]): most significant reductions in HDX behavior | HDX exchange kinetics, residues 339–345 in CAR (in words) (CAR LBD within CAR:RXR; residues 339–345, CAR(TCPOBOP):RXR compared with CAR(meclizine):RXR): greater magnitude reduction in exchange kinetics | HDX kinetics of RXR versus unliganded CAR:RXR (in words) (RXR LBD within CAR:RXR; RXR residues 416–432 (helix H10)): significant reduction in HDX kinetics | agonist response (in words) (mCAR): stronger agonist response from CAR than meclizine | transactivation by murine CAR (in words) (murine CAR; ref Tzameli et al., 2000): further enhanced

C[C@]12CC[C@@H](O)C[C@@H]1CC[C@@H]1[C@@H]2CC[C@]2(C)C=CC[C@@H]12 [androstenol, 5α-androst-16-en-3α-ol]
ligand function on murine CAR (in words) (murine CAR; androstane metabolites, ref Forman et al., 1998): physiological inverse agonist ligands of murine CAR

Cc1cccc(CN2CCN(C(c3ccccc3)c3ccc(Cl)cc3)CC2)c1 (stereo not drawn) [meclizine, 1-[(4-chlorophenyl)(phenyl)methyl]-4-(3-methylbenzyl)piperazine]
affinity of ligand-bound CAR:RXR for SRC1 coactivator (in words) (CAR:RXR [1]): affinity for coactivator is less than CAR(TCPOBOP) | HDX kinetics versus unliganded CAR:RXR (in words) (CAR LBD within CAR:RXR; residues 228–245 (segment of β-sheet and H6)): significantly protected to exchange | HDX kinetics versus unliganded CAR:RXR (in words) (CAR LBD within CAR:RXR; [5]): significantly protected to exchange | HDX kinetics of RXR versus unliganded CAR:RXR (in words) (RXR LBD within CAR:RXR; 84 regions of RXR): no significant differences in exchange kinetics in RXR | agonist response (in words) (mCAR): mCAR agonist | function on human CAR (in words) (human CAR isoform): inverse agonist | transactivation by murine CAR (in words) (murine CAR; ref Huang et al., 2004): further enhanced
